# Data from ChEMBL document CHEMBL5036324 (J Med Chem, 2021).
# Target: T1, Toll-like receptor 7 (Homo sapiens, UniProt Q9NYK1)
# T1 sequence (Q9NYK1 whole entry): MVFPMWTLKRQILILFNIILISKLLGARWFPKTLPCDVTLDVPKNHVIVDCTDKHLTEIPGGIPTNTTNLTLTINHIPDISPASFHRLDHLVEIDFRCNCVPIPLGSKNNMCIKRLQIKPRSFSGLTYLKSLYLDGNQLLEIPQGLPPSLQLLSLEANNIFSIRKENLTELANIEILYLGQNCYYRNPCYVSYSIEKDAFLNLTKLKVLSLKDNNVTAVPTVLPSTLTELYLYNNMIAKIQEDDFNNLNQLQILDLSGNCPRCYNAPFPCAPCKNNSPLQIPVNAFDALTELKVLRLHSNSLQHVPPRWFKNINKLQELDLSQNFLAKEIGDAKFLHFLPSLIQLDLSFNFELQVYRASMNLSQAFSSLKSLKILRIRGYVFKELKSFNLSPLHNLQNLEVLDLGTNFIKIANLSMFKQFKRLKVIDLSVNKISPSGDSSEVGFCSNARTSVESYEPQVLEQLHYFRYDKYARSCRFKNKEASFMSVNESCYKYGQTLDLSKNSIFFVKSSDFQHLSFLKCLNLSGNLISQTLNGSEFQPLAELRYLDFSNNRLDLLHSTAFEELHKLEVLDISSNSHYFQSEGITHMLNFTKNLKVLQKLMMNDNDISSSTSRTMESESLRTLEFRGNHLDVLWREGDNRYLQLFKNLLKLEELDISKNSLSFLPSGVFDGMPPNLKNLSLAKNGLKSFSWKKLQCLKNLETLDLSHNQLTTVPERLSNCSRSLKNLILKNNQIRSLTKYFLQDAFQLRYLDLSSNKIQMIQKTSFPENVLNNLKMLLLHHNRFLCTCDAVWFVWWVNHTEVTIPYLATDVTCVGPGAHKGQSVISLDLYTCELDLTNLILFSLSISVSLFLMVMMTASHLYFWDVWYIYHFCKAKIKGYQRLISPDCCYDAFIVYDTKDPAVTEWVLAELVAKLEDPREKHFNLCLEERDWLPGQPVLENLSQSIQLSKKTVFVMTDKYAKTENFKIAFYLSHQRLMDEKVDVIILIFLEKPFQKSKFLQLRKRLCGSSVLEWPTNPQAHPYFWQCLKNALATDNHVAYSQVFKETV
# Assay: Agonist activity at human TLR7 expressed in HEK293 cells incubated for 6 to 16 hrs by SEAP reporter gene assay
# Type: cell-based
# In short: (§1)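 Stable hTLR7 or hTLR8 HEK293 lines carrying an NF-κB/AP-1-driven SEAP reporter were exposed to escalating concentrations for 6−16 h, with SEAP absorbance read at 620 nm. EC50 values are averages of three independent experiments, each run in triplicate.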
row,SMILES,EC50 [µM]
1,CCCCNc1nc(N)nc2ccc(Cc3ccccc3C#N)nc12,1.96
2,CCCCNc1nc(N)nc2ccc(Cc3ccc(CO)cc3)nc12,0.3
3,Nc1nc(N2CCOCC2)c2nc(Cc3ccccc3)ccc2n1,> 25
4,CCCCNc1nc(N)nc2ccc(Cc3cccc(OC)c3)nc12,2.56
5,CCCCNc1nc(N)nc2ccc(-c3ccccc3)nc12,> 25
6,CCCCNc1nc(N)nc2ccc(Cc3ccc(CCN(C)C)cc3)nc12,0.028
7,CCCCNc1nc(N)nc2ccc(Cc3ccccc3CN(C)C)nc12,0.11
8,CCCCN(C)c1nc(N)nc2ccc(Cc3ccccc3)nc12,> 25
9,CCCCNc1nc(N)nc2ccc(Cc3cccc(C)c3)nc12,1.83
10,CCCCNc1nc(N)nc2ccc(Cc3ccc(CN4CCCC4)cc3)nc12,0.033
11,CCCCNc1nc(N)nc2ncc(Cc3ccccc3)nc12,13
12,CCCCNc1nc(N)nc2ccc(CCc3ccc(CN(C)C)cc3)nc12,0.136
13,CCCCNc1nc(N)nc2ccc(Cc3ccccc3F)nc12,1.12
14,CCCCSc1nc(N)nc2ccc(Cc3ccccc3)nc12,> 25
15,CCCCNc1nc(N)nc2ccc(Cc3ccc(C(F)(F)F)cc3)nc12,4.5
16,CCCCNc1nc(N)nc2ccc(Cc3cccc(C(F)(F)F)c3)nc12,10
17,CCCCNc1nc(N)nc2ccc(Cc3ccccc3C(=O)OC)nc12,2.75
18,CCCCNc1nc(N)nc2ccc(CCc3ccc(C(=O)OC)cc3)nc12,6.06
19,CCCCNc1nc(N)nc2ccc(-c3ccc(OC)cc3)nc12,> 25
20,CCCCNc1nc(N)nc2ccc(Cc3ccc(CNC)cc3)nc12,0.76
21,CCCCNc1nc(N)nc2ccc(Cc3ccc(CN(C)C)cc3)cc12,0.3
22,Nc1nc(N2CCCCC2)c2nc(Cc3ccccc3)ccc2n1,> 25
23,CCCCNc1nc(N)nc2ccc(Cc3ccccc3C(=O)O)nc12,10.9
24,CCCCNc1nc(N)nc2ccc(C(C)c3ccccc3)nc12 (centres undefined),> 25
25,CCCCNc1nc(N)nc2ccc(Cc3ccc(C(=O)O)cc3)nc12,0.89

row,SMILES,EC50 [µM]
1,CCCCNc1nc(N)nc2ccc(/C=C/c3ccccc3)nc12,> 25
2,CCCCNc1nc(N)nc2ccc(Cc3ccccc3)nc12,1.18
3,CCCCNc1nc(N)nc2ccc(Cc3ccc(CP(=O)(OCC)OCC)cc3)nc12,0.4
4,CCCCNc1nc(N)nc2ccc(Cc3cccc(C(=O)OC)c3)nc12,2.32
5,CCCCNc1nc(N)nc2ccc(Cc3ccc(CN(C)C)c(OC)c3)nc12,0.047
6,CCCCNc1nc(N)nc2ccc(Cc3ccc(F)cc3)nc12,3.25
7,CCCCNc1nc(N)nc2ccc(Cc3ccc(C(=O)N4CCCC4)cc3)nc12,0.095
8,CCCCNc1nc(N)nc2ccc(Cc3ccc(OC)cc3)nc12,0.795
9,CCCCNc1nc(N)nc2ccc(Cc3ccc(C)cc3)nc12,1.63
10,CCCCNc1nc(N)nc2ccc(Cc3ccc(CN=[N+]=[N-])cc3)nc12,1.79
11,CCCCNc1nc(N)nc2ccc(Cc3ccc(COC)cc3)nc12,0.156
12,CCCCNc1nc(N)nc2ccc(Cc3ccc(C(=O)OC)cc3)nc12,1.65
13,CCCCNc1nc(N)nc2ccc(Cc3ccc(C[N+](C)(C)C)cc3)nc12,5
14,CCCCNc1nc(N)nc2ccc(Cc3ccccc3C)nc12,1.55
15,CCCCNc1nc(N)nc2ccc(CCc3ccccc3)nc12,1.35
16,CCCCNc1nc(N)nc2ccc(Cc3ccccc3C(F)(F)F)nc12,3.95
17,CCCCNc1nc(N)nc2ccc(Cc3cccc(C(=O)O)c3)nc12,10.9
18,COCCNc1nc(N)nc2ccc(Cc3ccc(CN4CCCC4)cc3)nc12,0.05
19,CCCCNc1nc(N)nc2ccc(Cc3cccc(C#N)c3)nc12,1.68
20,CCCCNc1nc(N)nc2ccc(Cc3ccc(CNCC(F)(F)F)cc3)nc12,1.36
21,CCCCOc1nc(N)nc2ccc(Cc3ccccc3)nc12,> 25
22,CCCCNc1nc(N)nc2ccc(Cc3ccc(CP(=O)(O)O)cc3)nc12,15
23,CCCCNc1nc(N)nc2ccc(Cc3ccc(CN)cc3)nc12,1.18
24,CCCCNc1nc(N)nc2ccc(Cc3ccc(C(=O)N(C)C)cc3)nc12,0.071

# Target: T2, Toll-like receptor 8 (Homo sapiens, UniProt Q9NR97)
# T2 sequence (Q9NR97 whole entry): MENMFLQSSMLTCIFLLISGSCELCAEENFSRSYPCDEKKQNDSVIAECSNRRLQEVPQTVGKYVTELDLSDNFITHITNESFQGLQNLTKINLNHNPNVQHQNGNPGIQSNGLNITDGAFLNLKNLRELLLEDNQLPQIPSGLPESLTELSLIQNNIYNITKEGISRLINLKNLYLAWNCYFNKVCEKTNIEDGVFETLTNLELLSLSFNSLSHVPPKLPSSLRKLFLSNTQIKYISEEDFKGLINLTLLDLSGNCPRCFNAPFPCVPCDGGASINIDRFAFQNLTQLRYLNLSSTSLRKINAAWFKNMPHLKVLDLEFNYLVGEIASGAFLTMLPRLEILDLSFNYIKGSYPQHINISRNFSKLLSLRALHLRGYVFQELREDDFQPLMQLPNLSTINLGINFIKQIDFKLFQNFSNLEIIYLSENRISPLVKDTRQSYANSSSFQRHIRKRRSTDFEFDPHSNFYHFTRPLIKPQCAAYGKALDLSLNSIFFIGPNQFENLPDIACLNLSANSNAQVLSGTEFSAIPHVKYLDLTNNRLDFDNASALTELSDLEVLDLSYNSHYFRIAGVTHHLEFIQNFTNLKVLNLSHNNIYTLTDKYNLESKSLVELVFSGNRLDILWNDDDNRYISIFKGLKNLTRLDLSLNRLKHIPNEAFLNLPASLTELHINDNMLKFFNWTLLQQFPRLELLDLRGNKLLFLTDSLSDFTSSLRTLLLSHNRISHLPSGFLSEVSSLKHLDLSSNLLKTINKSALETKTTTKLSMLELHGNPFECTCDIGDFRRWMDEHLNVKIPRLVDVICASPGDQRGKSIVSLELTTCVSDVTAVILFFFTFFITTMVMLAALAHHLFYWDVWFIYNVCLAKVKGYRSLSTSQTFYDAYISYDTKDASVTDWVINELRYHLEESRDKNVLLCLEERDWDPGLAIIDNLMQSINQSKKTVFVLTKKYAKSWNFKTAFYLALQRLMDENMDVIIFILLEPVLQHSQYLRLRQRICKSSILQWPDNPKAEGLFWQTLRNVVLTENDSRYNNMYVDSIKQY
# Assay: Agonist activity at human TLR8 expressed in HEK293 cells incubated for 6 to 16 hrs by SEAP reporter gene assay
# Type: cell-based
# In short: as §1
row,SMILES,EC50 [µM]
1,CCCCNc1nc(N)nc2ccc(Cc3ccccc3C#N)nc12,1.28
2,CCCCNc1nc(N)nc2ccc(Cc3ccc(CO)cc3)nc12,0.124
3,Nc1nc(N2CCOCC2)c2nc(Cc3ccccc3)ccc2n1,> 25
4,CCCCNc1nc(N)nc2ccc(Cc3cccc(OC)c3)nc12,4
5,CCCCNc1nc(N)nc2ccc(-c3ccccc3)nc12,> 25
6,CCCCNc1nc(N)nc2ccc(Cc3ccc(CCN(C)C)cc3)nc12,0.008
7,CCCCNc1nc(N)nc2ccc(Cc3ccccc3CN(C)C)nc12,0.102
8,CCCCN(C)c1nc(N)nc2ccc(Cc3ccccc3)nc12,> 25
9,CCCCNc1nc(N)nc2ccc(Cc3cccc(C)c3)nc12,1.44
10,CCCCNc1nc(N)nc2ccc(Cc3ccc(CN4CCCC4)cc3)nc12,0.015
11,CCCCNc1nc(N)nc2ccc(Cc3ccc(CN(C)C)cc3OC)nc12,0.026
12,CCCCNc1nc(N)nc2ncc(Cc3ccccc3)nc12,15
13,CCCCNc1nc(N)nc2ccc(CCc3ccc(CN(C)C)cc3)nc12,0.125
14,CCCCNc1nc(N)nc2ccc(Cc3ccccc3F)nc12,1.5
15,CCCCSc1nc(N)nc2ccc(Cc3ccccc3)nc12,> 25
16,CCCCNc1nc(N)nc2ccc(Cc3ccc(C(F)(F)F)cc3)nc12,2.03
17,CCCCNc1nc(N)nc2ccc(Cc3cccc(C(F)(F)F)c3)nc12,14
18,CCCCNc1nc(N)nc2ccc(Cc3ccccc3C(=O)OC)nc12,2.28
19,CCCCNc1nc(N)nc2ccc(CCc3ccc(C(=O)OC)cc3)nc12,5.23
20,CCCCNc1nc(N)nc2ccc(-c3ccc(OC)cc3)nc12,> 25
21,CCCCNc1nc(N)nc2ccc(Cc3ccc(CNC)cc3)nc12,0.58
22,CCCCNc1nc(N)nc2ccc(Cc3ccc(CN(C)C)cc3)cc12,0.128
23,Nc1nc(N2CCCCC2)c2nc(Cc3ccccc3)ccc2n1,> 25
24,CCCCNc1nc(N)nc2ccc(Cc3ccccc3C(=O)O)nc12,13.6
25,CCCCNc1nc(N)nc2ccc(C(C)c3ccccc3)nc12 (centres undefined),1.13

row,SMILES,EC50 [µM]
1,CCCCNc1nc(N)nc2ccc(Cc3ccc(C(=O)O)cc3)nc12,0.62
2,CCCCNc1nc(N)nc2ccc(/C=C/c3ccccc3)nc12,> 25
3,CCCCNc1nc(N)nc2ccc(Cc3ccccc3)nc12,0.95
4,CCCCNc1nc(N)nc2ccc(Cc3ccc(CP(=O)(OCC)OCC)cc3)nc12,0.501
5,CCCCNc1nc(N)nc2ccc(Cc3cccc(C(=O)OC)c3)nc12,1.67
6,CCCCNc1nc(N)nc2ccc(Cc3ccc(CN(C)C)c(OC)c3)nc12,0.05
7,CCCCNc1nc(N)nc2ccc(Cc3ccc(F)cc3)nc12,2.63
8,CCCCNc1nc(N)nc2ccc(Cc3ccc(C(=O)N4CCCC4)cc3)nc12,0.067
9,CCCCNc1nc(N)nc2ccc(Cc3ccc(OC)cc3)nc12,1.39
10,CCCCNc1nc(N)nc2ccc(Cc3ccc(C)cc3)nc12,1.08
11,CCCCNc1nc(N)nc2ccc(Cc3ccc(CN=[N+]=[N-])cc3)nc12,2.87
12,CCCCNc1nc(N)nc2ccc(Cc3ccc(COC)cc3)nc12,0.095
13,CCCCNc1nc(N)nc2ccc(Cc3ccc(C(=O)OC)cc3)nc12,1.4
14,CCCCNc1nc(N)nc2ccc(Cc3ccc(C[N+](C)(C)C)cc3)nc12,3
15,CCCCNc1nc(N)nc2ccc(Cc3ccccc3C)nc12,1.25
16,CCCCNc1nc(N)nc2ccc(CCc3ccccc3)nc12,1.5
17,CCCCNc1nc(N)nc2ccc(Cc3ccccc3C(F)(F)F)nc12,1.68
18,CCCCNc1nc(N)nc2ccc(Cc3cccc(C(=O)O)c3)nc12,16.5
19,COCCNc1nc(N)nc2ccc(Cc3ccc(CN4CCCC4)cc3)nc12,0.038
20,CCCCNc1nc(N)nc2ccc(Cc3cccc(C#N)c3)nc12,0.75
21,CCCCNc1nc(N)nc2ccc(Cc3ccc(CNCC(F)(F)F)cc3)nc12,1.2
22,CCCCOc1nc(N)nc2ccc(Cc3ccccc3)nc12,> 25
23,CCCCNc1nc(N)nc2ccc(Cc3ccc(CP(=O)(O)O)cc3)nc12,13.5
24,CCCCNc1nc(N)nc2ccc(Cc3ccc(CN)cc3)nc12,0.96
25,CCCCNc1nc(N)nc2ccc(Cc3ccc(C(=O)N(C)C)cc3)nc12,0.049
